In ChEMBL document CHEMBL4840303, “Design, synthesis, biological evaluation and pharmacophore model analysis of novel tetrahydropyrrolo[3,4-c]pyrazol derivatives as potential TRKs inhibitors” (Eur J Med Chem, 2021):

Legend:
[1] = biological target: High affinity nerve growth factor receptor (Homo sapiens, UniProt P04629); assay: Inhibition of N-terminal GST-tagged human TRKA (436 to 790 residues) expressed in baculovirus infected Sf21 cells using TK as substrate in presence of ATP measured after 30 mins by HTRF assay
[2] = MRT in Sprague dawley rat at 1 mg/kg, iv; type: ADME, organism-based; conditions: in vivo
In short: (§1)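 Male-unspecified SD rats, n = 3 per group, single i.v. dose 1 mg/kg or oral 3 mg/kg. Blood drawn into heparin tubes at set times, centrifuged at 4 °C, plasma quantified by LC-MS/MS; noncompartmental parameters fitted.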

[3] = MRT in Sprague dawley rat at 3 mg/kg, po; type: ADME, organism-based; conditions: in vivo; in short: as §1
[4] = Half life in Sprague dawley rat at 3 mg/kg, po; type: ADME, organism-based; conditions: in vivo
In short: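 Blood was collected into heparin tubes at specified time points and centrifuged at once (4 °C, 4000 rpm, 20 min). Plasma levels were quantified by LC-MS/MS. Parameters came from noncompartmental analysis.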

[5] = biological target: RAC-alpha serine/threonine-protein kinase (Homo sapiens) (UniProt P31749); assay: Inhibition of recombinant His-tagged human full length AKT1 expressed in baculovirus expression system at 1 uM measured by select screen assay relative to control
In short: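 Single-concentration profiling at 1.0 µM in a 28-kinase SelectScreen panel; percent inhibition reported.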

High affinity nerve growth factor receptor, sequence (P04629 whole entry, the tested form may be a part): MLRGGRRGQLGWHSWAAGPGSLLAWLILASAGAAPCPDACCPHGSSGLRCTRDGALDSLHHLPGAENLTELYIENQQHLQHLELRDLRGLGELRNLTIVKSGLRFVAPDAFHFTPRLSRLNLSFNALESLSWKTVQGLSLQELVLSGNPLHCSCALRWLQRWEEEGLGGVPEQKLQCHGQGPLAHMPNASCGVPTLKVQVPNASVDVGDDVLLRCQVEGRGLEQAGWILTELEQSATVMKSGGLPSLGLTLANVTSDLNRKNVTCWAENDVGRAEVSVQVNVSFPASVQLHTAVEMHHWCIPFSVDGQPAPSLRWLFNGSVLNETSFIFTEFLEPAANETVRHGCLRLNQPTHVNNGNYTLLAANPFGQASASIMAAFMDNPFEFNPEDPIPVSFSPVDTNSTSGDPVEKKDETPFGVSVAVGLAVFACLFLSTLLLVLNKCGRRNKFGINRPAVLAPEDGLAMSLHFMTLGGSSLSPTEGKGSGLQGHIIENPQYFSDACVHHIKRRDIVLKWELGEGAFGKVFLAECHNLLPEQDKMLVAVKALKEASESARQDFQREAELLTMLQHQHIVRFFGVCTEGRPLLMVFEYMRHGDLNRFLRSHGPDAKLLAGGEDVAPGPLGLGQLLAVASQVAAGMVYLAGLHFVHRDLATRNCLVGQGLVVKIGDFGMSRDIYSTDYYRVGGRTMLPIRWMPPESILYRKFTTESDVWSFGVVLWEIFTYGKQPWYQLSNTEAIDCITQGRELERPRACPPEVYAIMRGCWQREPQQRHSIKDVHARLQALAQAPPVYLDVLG
RAC-alpha serine/threonine-protein kinase (Homo sapiens), sequence (P31749 whole entry): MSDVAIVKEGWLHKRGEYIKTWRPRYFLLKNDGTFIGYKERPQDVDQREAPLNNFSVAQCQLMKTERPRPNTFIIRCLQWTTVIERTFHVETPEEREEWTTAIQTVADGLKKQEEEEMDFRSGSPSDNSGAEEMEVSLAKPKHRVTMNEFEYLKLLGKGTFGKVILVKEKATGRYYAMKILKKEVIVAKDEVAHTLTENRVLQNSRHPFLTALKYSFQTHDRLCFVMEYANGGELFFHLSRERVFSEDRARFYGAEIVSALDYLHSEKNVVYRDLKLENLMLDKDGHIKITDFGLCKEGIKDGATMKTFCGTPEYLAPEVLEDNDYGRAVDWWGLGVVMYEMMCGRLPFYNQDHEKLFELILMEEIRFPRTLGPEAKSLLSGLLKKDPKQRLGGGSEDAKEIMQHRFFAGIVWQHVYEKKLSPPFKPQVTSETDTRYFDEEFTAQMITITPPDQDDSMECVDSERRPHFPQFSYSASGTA

CN1CCN(c2ccc(C(=O)Nc3n[nH]c4c3CN(Cc3cc(F)cc(F)c3)C4(C)C)cc2)CC1 showed an IC50 [1] of 17 nM, an MRT [2] of 1.85 h and an MRT [3] of 3.49 h. For the same molecule, the half-life [4] was 1.89 h and the inhibition [5] was 2%.
